Calls of active or inactive are those of the source. The calls are words filed in the database; no cut-off is given here.
Key:
[1] = Induction of mPTP in energized rat liver mitochondria at 2.5 to 10 uM after 5 mins in presence of succinate by spectrophotometric analysis
Liver [2] = assay: Drug uptake in rat liver intra-mitochondria at 1 uM in presence of succinate/valinomycin by TPP+-based electrode assay; type: ADME, tissue-based
Summary of the method: (§1)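 TPP+-selective electrode with rat liver mitochondria (0.5 mg/mL) in 120 mM KCl, 10 mM HEPES pH 7.2, 1 mM EGTA at 37 °C with rotenone 1.5 μM. Five 1 μM additions calibrated the electrode, then succinate 10 mM was added, then valinomycin 0.2 μg/mL. The accumulation ratio assumed a matrix volume of ~0.5 μL/mg with a binding correction.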

[3] = Antioxidant activity assessed as DPPH radical scavenging activity measured every minute for 45 mins; type: functional
Summary of the method: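 DPPH• ethanolic solution diluted to absorbance 0.72 ± 0.02 at 515 nm. Ethanolic test solutions (50–500 μM) were added in triplicate and read at 515 nm. Inhibition was taken against an ethanol blank (100% radical), and IC50 was read from dose–response curves.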

Liver [4] = assay: Ratio of drug level in rat liver intra-mitochondria to extra-mitochondria at 1 uM in presence of succinate/valinomycin by TPP+-based electrode assay; type: ADME, tissue-based; summary of the method: as §1
Rattus norvegicus [5] = organism: Rattus norvegicus; assay: Inhibition of mPTP in energized rat liver mitochondria at 2.5 to 10 uM after 5 mins in presence of succinate by spectrophotometric analysis
Liver [6] = assay: Induction of basal oxygen consumption under nonphosphorylative conditions in rat liver mitochondria after 5 mins in presence of glutamate/malate; type: functional
Summary of the method: (§2)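 Glutamate/malate (10/5 mM) or succinate (5 mM) was the substrate, with compound 2.5–10 μM for 5 min (state 2). ADP was added (125 nmol glutamate/malate; 75 nmol succinate), then oligomycin 2 μg/mL, then FCCP 1 μM. RCR and ADP/O were calculated. Seven experiments.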

Liver [7] = assay: Decrease in oxidative phosphorylation efficiency in rat liver mitochondria assessed as reduction in coupling between ATP systhesis and oxygen consumption after 5 mins in presence of succinate; type: functional; summary of the method: as §2
Liver [8] = assay: Induction of membrane hyperpolarization in rat liver mitochondria assessed as change in repolarization potential at 2.5 uM; type: functional
Summary of the method: (§3)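 Safranine (5 μM) fluorescence (ex 495/em 586 nm) at 25 °C. Rat liver mitochondria (0.5 mg/2 mL) were in 200 mM sucrose, 1 mM KH2PO4, 10 mM Tris pH 7.4, 10 μM EGTA with glutamate/malate or succinate, after 5 min with 2.5–10 μM. ADP 25 nmol depolarised, then FCCP 1 μM was added. A valinomycin calibration in K+-free medium was used, five experiments.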

Liver [9] = assay: Induction of basal oxygen consumption under nonphosphorylative conditions in rat liver mitochondria after 5 mins in presence of succinate; type: functional; summary of the method: as §2
[10] = Redox potential of compound in Ag/AgCl-NaCl containing phosphate buffer at 0.1 mM at pH 7.4 by cyclic voltammetric analysis
Summary of the method: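 Voltammetry used a glassy carbon working electrode, Pt counter and Ag/AgCl reference. Compound was at 0.1 mM final (10 mM ethanolic stock) in pH 7.4 potassium phosphate electrolyte.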

Liver [11] = assay: Increase in oligomycin-inhibited respiration in rat liver mitochondria after 5 mins in presence of succinate; type: functional; summary of the method: as §2
Liver [12] = assay: Decrease in oxidative phosphorylation efficiency in rat liver mitochondria assessed as reduction in respiratory control ratio after 5 mins in presence of glutamate/malate; type: functional; summary of the method: as §2
Liver [13] = assay: Induction of basal respiration in rat liver mitochondria measured 5 mins after ADP phosphorylation in presence of glutamate/malate; type: functional; summary of the method: as §2
Liver [14] = assay: Increase in oligomycin-inhibited respiration in rat liver mitochondria after 5 mins in presence of glutamate/malate; type: functional; summary of the method: as §2
Liver [15] = assay: Induction of ADP-stimulated respiration in rat liver mitochondria after 5 mins in presence of succinate; type: functional; summary of the method: as §2
Liver [16] = assay: Induction of ADP-stimulated respiration in rat liver mitochondria after 5 mins in presence of glutamate/malate; type: functional; summary of the method: as §2
Liver [17] = assay: Induction of basal respiration in rat liver mitochondria measured 5 mins after ADP phosphorylation in presence of succinate; type: functional; summary of the method: as §2
[18] = Antioxidant activity assessed as GO radical scavenging activity measured for 30 mins in absence of light; type: functional
Summary of the method: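 Ethanolic GO• (5 mM stock) diluted to absorbance 1.00 ± 0.02 at 428 nm. Test solutions (5–75 μM in ethanol) were added in triplicate and read at 428 nm at room temperature. Inhibition was taken against an ethanol blank (100% radical).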

Liver [19] = assay: Decrease in oxidative phosphorylation efficiency in rat liver mitochondria assessed as reduction in coupling between ATP systhesis and oxygen consumption after 5 mins in presence of glutamate/malate; type: functional; summary of the method: as §2
[20] = Lipophilicity of compound in Ag/AgCl-NaCl containing PET membrane assessed as tranfer potential at pH 7; type: physicochemical
Summary of the method: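 Transfer across a liquid–liquid interface on a microporous PET membrane, with 1,6-dichlorohexane organic phase containing BTPPATPBCl. A gelled 2 mM BTPPACl + 2 mM NaCl reference was used, with 10 mM Tris-HCl pH 7.0 aqueous electrolyte.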

Liver [21] = assay: Antioxidant activity in rat liver mitochondria assessed as inhibition of FeSO4/H2O2-induced lipid peroxidation at 5 uM preincubated for 5 mins followed by FeSO4/H2O2 addition for 15 mins by TBARS-based fluorescence assay; type: functional
Summary of the method: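 Rat liver mitochondria (2 mg protein/mL) in 100 mM KCl, 10 mM Tris-HCl pH 7.6 with glutamate/malate at 37 °C. After 5 min with compound (5 μM), 100 μM FeSO4/500 μM H2O2/5 mM ascorbate was added for 15 min. Butylated hydroxytoluene, perchloric acid and thiobarbituric acid were added, then heated 15 min at 100 °C. Read-out as % of control, three experiments.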

Liver [22] = assay: Inhibition of ADP-induced membrane depolarization in succinate energized rat liver mitochondria at 10 uM preincubated for 5 mins followed by ADP addition measured by safranine-based spectrofluorometric analysis; type: functional, tissue-based; summary of the method: as §3
Liver [23] = assay: Antioxidant activity in rat liver mitochondria assessed as inhibition of ADP/FeSO4-induced lipid peroxidation at 5 uM preincubated for 5 mins followed by ADP/FeSO4 addition; type: functional
Summary of the method: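 Rat liver mitochondria (2 mg) in 100 mM KCl, 10 mM Tris-HCl pH 7.6, with glutamate/malate (5/2.5 mM) at 37 °C. After 5 min with compound (5 μM), peroxidation was started with ADP/0.1 mM FeSO4. The lag phase of O2 consumption was measured by Clark electrode and expressed as % of control. Six experiments.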

[24] = Antioxidant activity assessed as ABTS radical scavenging activity measured each minute for 15 mins by spectrophotometric analysis; type: functional
Summary of the method: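 ABTS•+ generated from 7 mM ABTS plus potassium persulfate, held 16 h dark at room temperature, then diluted in ethanol to absorbance 0.72 ± 0.02. Ethanolic test solutions (10–500 μM) were added to radical solution in triplicate. Inhibition was taken against an ethanol blank (100% radical), and IC50 was read from dose–response curves.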

Liver [25] = assay: Drug uptake in rat liver extra-mitochondria at 1 uM in presence of succinate/valinomycin by TPP+-based electrode assay; type: ADME, tissue-based; summary of the method: as §1
Rattus norvegicus [26] = organism: Rattus norvegicus; assay: Inhibition of mPTP in energized rat liver mitochondria at 10 uM after 5 mins in presence of succinate by spectrophotometric analysis
Summary of the method: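 Ca2+ (15–50 μM, titrated daily) added to trigger mPTP, with cyclosporin A as control. Swelling followed as light scattering at 540 nm with stirring at 37 °C. Reported as Δabsorbance; mean ± SEM, n=3.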

[27] = Iron chelating activity in ammonium acetate buffer assessed as inhibition of [Fe(ferrozine)3]2+ formation at 100 uM at pH 6.7 measured after 10 mins by spectrophotometric analysis
Summary of the method: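 Ferrozine assay in ammonium acetate buffer pH 6.7. Compound (100 μM) plus ammonium iron(II) sulfate (20 μM) for 10 min, read at 562 nm. Ferrozine was added, incubated 10 min at 37 °C, and re-read at 562 nm. The first reading was subtracted, with a DMSO blank and EDTA = 100%. Three experiments.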

HepG2 [28] = assay: Cytotoxicity against human HepG2 cells assessed as chromatin condensation at 2.5 uM after 48 hrs Hoechst 33342-staining based epifluorescence microscopic analysis; type: cell-based; details: hepg2, 48 h
Summary of the method: (§4)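 HepG2 cells on coverslips (8 × 10^4 cells/2 mL) were treated 48 h. In the last 30 min, cells were stained with TMRM (100 nM) and Hoechst 33342 (1 μg/mL) in HBSS pH 7.4 at 37 °C in the dark. Live cells were imaged by fluorescence microscopy, four random fields per well, three experiments.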

HepG2 [29] = assay: Antioxidant activity in human HepG2 cells assessed as reduction in H2O2-induced cell toxicity at 2.5 uM preincubated for 1 hr followed by H2O2 addition for 48 hrs by SRB assay; type: functional, cell-based
Summary of the method: (§5)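 HepG2 cells, grown in high-glucose DMEM with 10% FBS at 37 °C and 5% CO2, seeded at 2 × 10^4 cells/500 μL. Cells were preincubated with compound, then given 250 μM FeSO4 or 250 μM H2O2. Cell mass was read by SRB (fixed, stained, OD 540 nm) as % of untreated control. Four independent experiments.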

HepG2 [30] = assay: Antioxidant activity in human HepG2 cells assessed as intracellular GSH content per ug of protein at 2.5 uM after 48 hrs by HPLC analysis (reference value: 17.81 nmol); type: functional
HepG2 [31] = assay: Cytotoxicity against human HepG2 cells assessed as mitochondrial depolarization at 2.5 uM after 48 hrs TMRM-staining based epifluorescence microscopic analysis; type: cell-based; details: hepg2, 48 h; summary of the method: as §4
HepG2 [32] = assay: Antioxidant activity in human HepG2 cells assessed as reduction in FeSO4-induced cell toxicity at 2.5 uM preincubated for 1 hr followed by FeSO4 addition for 48 hrs by SRB assay; type: functional, cell-based; summary of the method: as §5
Liver [33] = assay: Inhibition of ADP-induced membrane depolarization in succinate energized rat liver mitochondria at 5 uM preincubated for 5 mins followed by ADP addition measured by safranine-based spectrofluorometric analysis; type: functional, tissue-based; summary of the method: as §3
HepG2 [34] = assay: Cytotoxicity against human HepG2 cells assessed as depletion of intracellular GSH content at 2.5 uM after 48 hrs by HPLC analysis; type: cell-based; details: hepg2, 48 h
Summary of the method: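 HepG2 cells (4 × 10^5 per 100 mm dish) were incubated 48 h, collected and stored at −80 °C in PBS. Reduced GSH was measured by reverse-phase HPLC with detection at 515 nm and expressed as nmol GSH/μg protein. Four experiments.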

HepG2 [35] = assay: Cytotoxicity against human HepG2 cells assessed as reduction in cell density at >2.5 uM after 48 hrs by SRB assay; type: cell-based; details: hepg2, 48 h

| Compound | Activity [1] | Drug uptake (Liver [2]) | IC50 [3] | Ratio (Liver [4]) | inhibition (Rattus norvegicus [5]) | Activity (Liver [6]) | Activity (Liver [7]) | Activity (Liver [8]) | Activity (Liver [9]) | Activity [10] | Activity (Liver [11]) | Activity (Liver [12]) | Activity (Liver [13]) | Activity (Liver [14]) | Activity (Liver [15]) | Activity (Liver [16]) | Activity (Liver [17]) | IC50 [18] | Activity (Liver [19]) | Activity [20] | other results |
| --- | --- | --- | --- | --- | --- | --- | --- | --- | --- | --- | --- | --- | --- | --- | --- | --- | --- | --- | --- | --- | --- |
| CS(=O)(=O)[O-].O=C(/C=C/c1cc(O)c(O)c(O)c1)NCCCCCCCCCC[P+](c1ccccc1)(c1ccccc1)c1ccccc1 | Non-Toxic | 5 mM | 13.7 µM | 3500 | Active | Dose-dependent effect | Dose-dependent effect | 25 mV | Dose-dependent effect | 0.057 V | Dose-dependent effect | Dose-dependent effect | Dose-dependent effect | Dose-dependent effect | Dose-dependent effect | Dose-dependent effect | Dose-dependent effect | 2.5 µM | Dose-dependent effect | 0.377 V | inhibition (Liver [21]): Active; inhibition (Liver [22]): Active; inhibition (Liver [23]): Active; IC50 [24]: 7.5 µM; Drug uptake (Liver [25]): 1.4 µM |
| COC1=C(OC)C(=O)C(CCCCCCCCCC[P+](c2ccccc2)(c2ccccc2)c2ccccc2)=C(C)C1=O.CS(=O)(=O)[O-] [MITOQUINONE MESYLATE] | Non-Toxic | – | – | – | – | – | – | – | – | – | – | – | – | – | – | – | – | – | – | – | inhibition (Rattus norvegicus [26]): inactive; inhibition [27]: inactive |
| CS(=O)(=O)[O-].O=C(/C=C/c1ccc(O)c(O)c1)NCCCCCCCCCC[P+](c1ccccc1)(c1ccccc1)c1ccccc1 | Non-Toxic | 4.7 mM | 25.9 µM | 2700 | Active | Dose-dependent effect | Dose-dependent effect | 10 mV | Dose-dependent effect | 0.174 V | Dose-dependent effect | Dose-dependent effect | Dose-dependent effect | Dose-dependent effect | Dose-dependent effect | Dose-dependent effect | Dose-dependent effect | 2.7 µM | Dose-dependent effect | 0.291 V | Activity (HepG2 [28]): Non-Toxic; inhibition (HepG2 [29]): Active; Activity (HepG2 [30]): 20.85 nmol; Activity (HepG2 [31]): Non-Toxic; inhibition (HepG2 [32]): Active; inhibition (Liver [33]): Active; Activity (HepG2 [34]): Non-Toxic; Activity (HepG2 [35]): Toxic; inhibition (Liver [23]): Active; IC50 [24]: 23.5 µM; Drug uptake (Liver [25]): 1.9 µM |

From ChEMBL document CHEMBL4038331 (J Med Chem, 2017)
